Converted amounts (≈) assume the structure as drawn.
How the values were obtained:
[1] = tested on: Staphylococcus aureus; test: Antibacterial activity against Staphylococcus aureus ATCC 25923 by broth microdilution technique; type: functional
Method in brief: (§1)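 Broth microdilution per CLSI (NCCLS) guidelines. Compounds were dissolved in DMSO with water added to give an 80% DMSO stock, then diluted 1:10 to working solutions in water or medium. They were tested at 0.125, 0.25, 0.5, 1, 2, 4, 8 and 16 (two-fold series) against the final inoculum. Each run included sterility controls and vehicle controls (plain medium; 4%, 2%, 1% DMSO). MIC was read as growth inhibition.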

[2] = tested on: Enterococcus faecalis; test: Antibacterial activity against Enterococcus faecalis ATCC 35550 by broth microdilution technique; type: functional; method in brief: as §1
[3] = tested on: Streptococcus pyogenes; test: Antibacterial activity against Streptococcus pyogenes ATCC 14289 by broth microdilution technique; type: functional; method in brief: as §1
[4] = tested on: Bacillus cereus; test: Antibacterial activity against Bacillus cereus ATCC 11778 by broth microdilution technique; type: functional; method in brief: as §1
[5] = tested on: Bacillus pumilus; test: Antibacterial activity against Bacillus pumilus ATCC 14884 by broth microdilution technique; type: functional; method in brief: as §1
[6] = tested on: Staphylococcus epidermidis; test: Antibacterial activity against Staphylococcus epidermidis ATCC 155 by broth microdilution technique; type: functional; method in brief: as §1
[7] = tested on: Staphylococcus aureus; test: Antibacterial activity against Staphylococcus aureus ATCC 9144 by broth microdilution technique; type: functional
Method in brief: (§2)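 Broth microdilution per NCCLS/CLSI. Compounds dissolved in DMSO with water added to give an 80% DMSO stock. Stock diluted 1:10 in 4-8% DMSO in water or medium to make the working solution. Tested at […]. Sterility controls run with each set. Inoculum viability controls included plain medium and 4%, 2% and 1% DMSO vehicle. MIC taken as growth inhibition.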

[8] = tested on: Staphylococcus aureus; test: Antibacterial activity against Staphylococcus aureus ATCC 29213 by broth microdilution technique; type: functional; method in brief: as §2
[9] = tested on: Streptococcus pneumoniae; test: Antibacterial activity against multidrug-resistant Streptococcus pneumoniae ATCC 700904 by broth microdilution technique; type: functional; method in brief: as §2
[10] = tested on: Staphylococcus aureus; test: Antibacterial activity against linezolid-resistant Staphylococcus aureus NRS 120 with G 2576T mutation by broth microdilution technique; type: functional; method in brief: as §2
[11] = tested on: Enterococcus faecalis; test: Antibacterial activity against multidrug-resistant Enterococcus faecalis ATCC 700802 by broth microdilution technique; type: functional; method in brief: as §2
[12] = tested on: Staphylococcus aureus; test: Antibacterial activity against methicillin-resistant Staphylococcus aureus ATCC 700699 by broth microdilution technique; type: functional; method in brief: as §2
[13] = tested on: Enterococcus faecalis; test: Antibacterial activity against Enterococcus faecalis ATCC 14506 by broth microdilution technique; type: functional; method in brief: as §1
[14] = tested on: Staphylococcus aureus; test: Antibacterial activity against linezolid-resistant Staphylococcus aureus NRS 119 with G 2576T mutation by broth microdilution technique; type: functional; method in brief: as §2
[15] = tested on: Enterococcus faecium; test: Antibacterial activity against vancomycin-resistant Enterococcus faecium ATCC 700221 by broth microdilution technique; type: functional; method in brief: as §2
[16] = tested on: Staphylococcus aureus; test: Antibacterial activity against Staphylococcus aureus ATCC 14154 by broth microdilution technique; type: functional; method in brief: as §2
[17] = Bioavailability in Sprague-Dawley rat at 30 mg/kg, po; details: in vivo
[18] = AUC in Sprague-Dawley rat at 30 mg/kg, po; type: ADME, organism-based; set-up: dose 30 mg/kg, route oral; details: plasma
Method in brief: (§3)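 Male Sprague-Dawley rats, 8-10 weeks old, fasted 18 h, fed again 4 h after dosing, water ad libitum. Oral dose of 30 mg/kg as a homogeneous suspension in 0.5% w/v CMC in normal saline. Serial retro-orbital samples into heparinized tubes; plasma separated at ambient temperature and assayed at once by HPLC with calibrators in drug-free rat plasma. Cmax, tmax, AUC0-∞ and t1/2 calculated.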

[19] = Tmax in Sprague-Dawley rat at 30 mg/kg, po; type: ADME, organism-based; set-up: dose 30 mg/kg, route oral; details: in vivo; method in brief: as §3
[20] = Cmax in Sprague-Dawley rat at 30 mg/kg, po; type: ADME, organism-based; set-up: dose 30 mg/kg, route oral; details: in vivo; method in brief: as §3
[21] = Half life in Sprague-Dawley rat at 10 mg/kg, iv; type: ADME, organism-based; set-up: dose 10 mg/kg, route intravenous; details: in vivo
Method in brief: (§4)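 The compound was given as a clear solution in PEG-400/cremophore/ethanol/propylene glycol/saline via the tail vein at 10 mg/kg. Retro-orbital blood went into heparinized tubes at intervals, and plasma was spun and analysed immediately by HPLC against spiked rat-plasma calibrators. Cmax, tmax, AUC0-∞ and t1/2 were derived.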

[22] = AUC in Sprague-Dawley rat at 10 mg/kg, iv; type: ADME, organism-based; set-up: dose 10 mg/kg, route intravenous; details: plasma
Method in brief: as §4, with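 “Male Sprague-Dawley rats, 8-10 weeks old, fasted 18 h, with food returned 4 h post-dose and water free. The” for “The”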

[23] = Cmax in Sprague-Dawley rat at 10 mg/kg, iv; type: ADME, organism-based; set-up: dose 10 mg/kg, route intravenous; details: in vivo
Method in brief: as §4, with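 “Male Sprague-Dawley rats, 8-10 weeks old, fasted 18 h, with food returned 4 h post-dose and water free. The” for “The”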

[24] = Half life in Sprague-Dawley rat at 30 mg/kg, po; type: ADME, organism-based; set-up: dose 30 mg/kg, route oral; details: in vivo; method in brief: as §3
[25] = Tmax in Sprague-Dawley rat at 10 mg/kg, iv; type: ADME, organism-based; set-up: dose 10 mg/kg, route intravenous; details: in vivo
Method in brief: as §4, with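 “Male Sprague-Dawley rats, 8-10 weeks old, fasted 18 h, with food returned 4 h post-dose and water free. The” for “The”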

[26] = Tmax in Sprague-Dawley rat at 25 mg/kg, po; type: ADME, organism-based; set-up: dose 25 mg/kg, route oral; details: in vivo

| Compound | MIC [1] [µg/mL] | MIC [2] [µg/mL] | MIC [3] [µg/mL] | MIC [4] [µg/mL] | MIC [5] [µg/mL] | MIC [6] [µg/mL] | MIC [9] [µg/mL] | MIC [10] [µg/mL] | MIC [12] [µg/mL] | MIC [14] [µg/mL] | MIC [15] [µg/mL] | MIC [16] [µg/mL] | further results |
| --- | --- | --- | --- | --- | --- | --- | --- | --- | --- | --- | --- | --- | --- |
| CC(=O)NC[C@H]1CN(c2ccc(N3CCN(C(=O)/C=C/c4ccc(CO)o4)CC3)c(F)c2)C(=O)O1 | 4 (≈ 8.22 µM) | 2 (≈ 4.11 µM) | 1 (≈ 2.06 µM) | 2 (≈ 4.11 µM) | 4 (≈ 8.22 µM) | 1 (≈ 2.06 µM) |  |  |  |  |  |  |  |
| CC(=O)NC[C@H]1CN(c2ccc(N3CCN(C(=O)/C=C/c4ccc([N+](=O)[O-])s4)CC3)c(F)c2)C(=O)O1 | 0.25 (≈ 0.483 µM) | 0.5 (≈ 0.966 µM) | 0.12 (≈ 0.232 µM) | 1 (≈ 1.93 µM) | 0.5 (≈ 0.966 µM) | ≤ 0.12 | ≤ 0.125 | 4 (≈ 7.73 µM) | 0.25 (≈ 0.483 µM) | 4 (≈ 7.73 µM) | 0.5 (≈ 0.966 µM) | 0.25 (≈ 0.483 µM) | MIC [7]: 0.25 µg/mL (≈ 0.483 µM); MIC [8]: 0.25 µg/mL (≈ 0.483 µM); MIC [11]: 0.5 µg/mL (≈ 0.966 µM); MIC [13]: 0.25 µg/mL (≈ 0.483 µM) |
| CC(=O)NC[C@H]1CN(c2ccc(N3CCN(C(=O)/C=C/c4ccoc4)CC3)c(F)c2)C(=O)O1 | 1 (≈ 2.19 µM) | 1 (≈ 2.19 µM) | 0.5 (≈ 1.1 µM) | 1 (≈ 2.19 µM) | 1 (≈ 2.19 µM) | 0.5 (≈ 1.1 µM) |  |  |  |  |  |  |  |
| CC(=O)NC[C@H]1CN(c2ccc(N3CCN(C(=O)/C=C/c4c[nH]c5ccccc45)CC3)c(F)c2)C(=O)O1 | 2 (≈ 3.96 µM) | 0.5 (≈ 0.989 µM) | 0.12 (≈ 0.237 µM) | 0.25 (≈ 0.495 µM) | 0.5 (≈ 0.989 µM) | 1 (≈ 1.98 µM) |  |  |  |  |  |  |  |
| CC(=O)NC[C@H]1CN(c2ccc(N3CCN(C(=O)/C=C/c4cccnc4)CC3)c(F)c2)C(=O)O1 | 1 (≈ 2.14 µM) | 2 (≈ 4.28 µM) | 0.5 (≈ 1.07 µM) | 1 (≈ 2.14 µM) | 1 (≈ 2.14 µM) | 0.5 (≈ 1.07 µM) |  |  |  |  |  |  |  |
| CC(=O)NC[C@H]1CN(c2ccc(N3CCN(C(=O)/C=C/c4ccc(C(=O)O)o4)CC3)c(F)c2)C(=O)O1 | > 16 | > 16 | > 16 | > 16 | > 16 | > 16 |  |  |  |  |  |  |  |
| CC(=O)NC[C@H]1CN(c2ccc(N3CCN(C(=O)/C=C/c4ccc(C=O)o4)CC3)c(F)c2)C(=O)O1 | 4 (≈ 8.26 µM) | 2 (≈ 4.13 µM) | 1 (≈ 2.06 µM) | 2 (≈ 4.13 µM) | 1 (≈ 2.06 µM) | 2 (≈ 4.13 µM) |  |  |  |  |  |  |  |
| CC(=O)NC[C@H]1CN(c2ccc(N3CCN(C(=O)/C=C/c4ccc(C(=O)[O-])o4)CC3)c(F)c2)C(=O)O1.[Na+] | > 16 | > 16 | > 16 | > 16 | > 16 | > 16 |  |  |  |  |  |  |  |
| CC(=O)NC[C@H]1CN(c2ccc([N+]3([O-])CCN(C(=O)/C=C/c4ccc([N+](=O)[O-])o4)CC3)c(F)c2)C(=O)O1 | 0.5 (≈ 0.966 µM) | 1 (≈ 1.93 µM) | 0.12 (≈ 0.232 µM) |  |  | 0.12 (≈ 0.232 µM) | 0.25 (≈ 0.483 µM) | 2 (≈ 3.86 µM) | 0.5 (≈ 0.966 µM) | 2 (≈ 3.86 µM) | 0.5 (≈ 0.966 µM) | 1 (≈ 1.93 µM) | bioavailability [17]: 60%; AUC [18]: 1870 ng·h/mL; Tmax [19]: 10.2 min; MIC [8]: 1 µg/mL (≈ 1.93 µM); MIC [11]: 1 µg/mL (≈ 1.93 µM); Cmax [20]: 1210 ng/mL; half-life [21]: 57 min; AUC [22]: 1030 ng·h/mL; Cmax [23]: 9180 ng/mL; half-life [24]: 58.2 min; Tmax [25]: 0 h |
| CC(=O)NC[C@H]1CN(c2ccc(N3CCN(C(=O)CO)CC3)c(F)c2)C(=O)O1 [EPEREZOLID] | 2 (≈ 5.07 µM) | 2 (≈ 5.07 µM) | 0.5 (≈ 1.27 µM) | 2 (≈ 5.07 µM) | 1 (≈ 2.54 µM) | 2 (≈ 5.07 µM) | 0.5 (≈ 1.27 µM) | > 16 | 1 (≈ 2.54 µM) | > 16 | 1 (≈ 2.54 µM) | 1 (≈ 2.54 µM) | MIC [7]: 2 µg/mL (≈ 5.07 µM); MIC [8]: 2 µg/mL (≈ 5.07 µM); MIC [11]: 1 µg/mL (≈ 2.54 µM); MIC [13]: 1 µg/mL (≈ 2.54 µM) |
| CC(=O)NC[C@H]1CN(c2ccc(N3CCOCC3)c(F)c2)C(=O)O1 [LINEZOLID] |  |  | 1 (≈ 2.96 µM) | 2 (≈ 5.93 µM) | 0.5 (≈ 1.48 µM) | 1 (≈ 2.96 µM) | 0.25 (≈ 0.741 µM) | > 16 | 1 (≈ 2.96 µM) | > 16 | 1 (≈ 2.96 µM) | 1 (≈ 2.96 µM) | Tmax [26]: 18.6 min; Tmax [25]: 0 h |

— ChEMBL document CHEMBL1149797, “Synthesis and in vitro antibacterial activities of novel oxazolidinones” (Eur J Med Chem, 2008)
